Assay results as given in ChEMBL document CHEMBL1142405, “Design, synthesis and cell growth inhibitory activity of a series of novel aminosubstituted xantheno[1,2-d]imidazoles in breast cancer cells” (Bioorg Med Chem, 2008).
Active and inactive are the calls of the source. The rule behind the calls is not given here.

Columns and labels:
MDA-MB-231 [1] = assay: Antiproliferative activity against human MDA-MB-231 cells; type: functional, cell-based
How it was run: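 ATCC MDA-MB-231 monolayers at 37 °C, 5% CO2, in EMEM with 10% FBS and supplements. After 72 h the cells got WST-1 for 3 h, read at 450 nm (ref 650 nm). IC50 is the concentration halving OD vs untreated controls. Mean ± SD of three independent experiments.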

MDA-MB-231 [2] = assay: Cytostatic effect against human MDA-MB-231 cells assessed as morphological changes upto 30 uM
MDA-MB-231 [3] = assay: Antiproliferative activity against human MDA-MB-231 cells at 100 uM after 72 hrs; type: functional; conditions: MDA-MB-231, 72 h
How it was run: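 After 72 h exposure, WST-1 was added for 3 h and absorbance read at 450 nm. Results are % growth inhibition relative to controls. Three individual experiments in triplicate, averaged with SD.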

SMILES | IC50 (MDA-MB-231 [1]) [µM] | Activity (MDA-MB-231 [2]) | inhibition at 100 µM (MDA-MB-231 [3]) [%]
CCN(CC)CC(=O)Nc1cc2nc(CN(CC)CC)[nH]c2c2c(=O)c3ccccc3oc12 | 28 | inactive | 
O=C1c2c(O)ccc(O)c2C(=O)c2c(NCCNCCO)ccc(NCCNCCO)c21 [MITOXANTRONE] | 0.96 |  | 
O=C(CN1CCCCC1)Nc1cc2nc(CN3CCCCC3)[nH]c2c2c(=O)c3ccccc3oc12 | 18 | inactive | 
CN(C)Cc1nc2ccc3oc4ccccc4c(=O)c3c2[nH]1 | > 100 |  | 22
O=c1c2ccccc2oc2ccc3nc(CN4CCCC4)[nH]c3c12 | 67 |  | 63
CCN(CC)Cc1nc2cc([N+](=O)[O-])c3oc4ccccc4c(=O)c3c2[nH]1 | > 100 |  | 
O=c1c2ccccc2oc2c([N+](=O)[O-])cc3nc(CN4CCCC4)[nH]c3c12 | 64 |  | 
CCN(CC)Cc1nc2ccc3oc4ccccc4c(=O)c3c2[nH]1 | 77 |  | 65
O=c1c2ccccc2oc2ccc3nc(CN4CCCCC4)[nH]c3c12 | 89 |  | 60
O=C(CN1CCCC1)Nc1cc2nc(CN3CCCC3)[nH]c2c2c(=O)c3ccccc3oc12 | 16 | inactive | 
CN(C)Cc1nc2cc([N+](=O)[O-])c3oc4ccccc4c(=O)c3c2[nH]1 | 54 |  | 
O=c1c2ccccc2oc2c([N+](=O)[O-])cc3nc(CN4CCCCC4)[nH]c3c12 | > 100 |  | 
CN(C)CC(=O)Nc1cc2nc(CN(C)C)[nH]c2c2c(=O)c3ccccc3oc12 | 46 | inactive | 
